From ChEMBL document CHEMBL4706701, “Synthesis and biological activity of selenopsammaplin A and its analogues as antitumor agents with DOT1L inhibitory activity” (Bioorg Med Chem, 2021)
The source made the active and inactive calls.

Key:
[1] = tested on: MDA-MB-231; test: Antiinvasive activity in human MDA-MB-231 cells assessed as reduction in cell invasion through matrigel-coated chamber after 24 hrs by diff-quik staining based microscopic analysis; format: functional; settings: dose 50-400 nM
Outline: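 MDA-MB-231 cells pretreated with compound (50–400 nM) for 24 h, harvested into serum-free medium and plated at 0.5–1 × 10⁶ cells/chamber on transwell inserts (8 μm pores) coated with type I collagen and 1:20 Matrigel/PBS; 30% FBS medium as chemoattractant below. After 24 h, invaded cells fixed, Diff-Quik stained, counted in 5 random fields at 200×; three separate experiments.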

[2] = tested on: MDA-MB-231; test: Antimetastatic activity against human MDA-MB-231 cells xenografted in BALB/c nu mouse assessed as down regulation of H3K79me2 expression in tumor tissue at 5 to 15 mg/kg, ip administered thrice per week for 38 days measured 1 week post last dose by H and E staining based immunohistochemical analysis; format: functional, organism-based; settings: dose 5-15 mg/kg, time 45.0 day
Outline: (§1)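 Tumors and lungs from orthotopic MDA-MB-231/Luc nude mice (ip dosing three times weekly, 38 days) fixed in 4% PFA, paraffin-embedded, sectioned, antigen-retrieved. Lungs H&E-stained for metastatic cells; tumor sections immunostained for Ki67, H3K79me2, E-cadherin, vimentin with HRP detection, hematoxylin counterstain, imaged at 200×.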

[3] = tested on: MDA-MB-231; test: Antitumor activity against human MDA-MB-231 cells xenografted in BALB/c nu mouse assessed as down regulation of Ki67 expression in tumor tissue at 5 to 15 mg/kg, ip administered thrice per week for 38 days measured 1 week post last dose by H and E staining based immunohistochemical analysis; format: functional, organism-based; settings: dose 5-15 mg/kg, time 45.0 day; outline: as §1

Measured: Activity

O=C(NCC[Se][Se]CCNC(=O)/C(Cc1ccccc1)=N/O)/C(Cc1ccccc1)=N/O
active: [1] Dose-dependent effect | [2] | [3]
